# According to ChEMBL document CHEMBL4819068, “Novel potent bifunctional carboxylesterase inhibitors based on a polyfluoroalkyl-2-imino-1,3-dione scaffold” (Eur J Med Chem, 2021):
# Assays:
# Liver carboxylesterase = molecular target: T1, Liver carboxylesterase (Sus scrofa, UniProt Q29550); experiment: Inhibition of porcine liver carboxylesterase using 4-NPA as substrate preincubated for 10 mins followed by substrate addition by spectrophotometric analysis; type: tissue-based
# T1 sequence (Q29550 whole entry): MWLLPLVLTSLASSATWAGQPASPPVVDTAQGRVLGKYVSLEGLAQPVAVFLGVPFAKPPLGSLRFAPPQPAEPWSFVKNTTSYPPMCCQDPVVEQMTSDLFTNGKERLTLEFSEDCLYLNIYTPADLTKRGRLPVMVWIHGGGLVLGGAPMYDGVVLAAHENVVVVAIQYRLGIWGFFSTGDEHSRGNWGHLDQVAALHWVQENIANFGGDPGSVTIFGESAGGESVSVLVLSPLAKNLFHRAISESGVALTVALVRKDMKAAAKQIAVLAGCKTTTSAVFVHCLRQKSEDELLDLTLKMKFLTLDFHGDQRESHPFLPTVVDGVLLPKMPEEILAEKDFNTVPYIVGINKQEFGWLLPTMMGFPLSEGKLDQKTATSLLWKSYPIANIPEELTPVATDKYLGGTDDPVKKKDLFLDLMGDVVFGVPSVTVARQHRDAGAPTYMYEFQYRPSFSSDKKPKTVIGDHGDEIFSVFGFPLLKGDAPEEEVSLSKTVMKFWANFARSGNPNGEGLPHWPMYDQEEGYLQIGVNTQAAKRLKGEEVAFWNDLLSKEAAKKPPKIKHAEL
# Outline: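 Porcine liver CES, 0.02 unit/mL, in 0.1 M K/Na phosphate pH 8.0, 25 °C; compound in DMSO (2% v/v final) preincubated 10 min, then 1 mM 4-nitrophenyl acetate; 4-nitrophenol read at 405 nm, enzyme-free blanks. Screening at 20 μM in three separate experiments; IC50 from eight concentrations between 10^-12 and 10^-4 M, residual activity relative to inhibitor-free control.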
# Acetylcholinesterase = Acetylcholinesterase (Homo sapiens, UniProt P22303); experiment: Inhibition of human erythrocyte AChE using acetylthiocholine iodide as substrate preincubated for 10 mins followed by substrate addition by Ellman's method
# Cholinesterase = Cholinesterase (Equus caballus, UniProt P81908); experiment: Inhibition of equine serum BuChE using […] as substrate preincubated for 10 mins followed by substrate addition by Ellman's method
# [1] = Antioxidant activity assessed as trolox equivalent of ABTS radical cation scavenging activity incubated for 24 hrs by UV-Vis spectrophotometric analysis; type: functional
# [2] = Antioxidant activity assessed as decrease in ABTS radical cation scavenging activity incubated for 24 hrs by UV-Vis spectrophotometric analysis; type: functional
# Liver carboxylesterase 1 = molecular target: T2, Liver carboxylesterase 1 (Homo sapiens, UniProt P23141); experiment: Inhibition of human recombinant CES1 expressed in baculovirus infected BTI insect cells using 4-NPA as substrate by spectrophotometric analysis
# T2 sequence (P23141 whole entry): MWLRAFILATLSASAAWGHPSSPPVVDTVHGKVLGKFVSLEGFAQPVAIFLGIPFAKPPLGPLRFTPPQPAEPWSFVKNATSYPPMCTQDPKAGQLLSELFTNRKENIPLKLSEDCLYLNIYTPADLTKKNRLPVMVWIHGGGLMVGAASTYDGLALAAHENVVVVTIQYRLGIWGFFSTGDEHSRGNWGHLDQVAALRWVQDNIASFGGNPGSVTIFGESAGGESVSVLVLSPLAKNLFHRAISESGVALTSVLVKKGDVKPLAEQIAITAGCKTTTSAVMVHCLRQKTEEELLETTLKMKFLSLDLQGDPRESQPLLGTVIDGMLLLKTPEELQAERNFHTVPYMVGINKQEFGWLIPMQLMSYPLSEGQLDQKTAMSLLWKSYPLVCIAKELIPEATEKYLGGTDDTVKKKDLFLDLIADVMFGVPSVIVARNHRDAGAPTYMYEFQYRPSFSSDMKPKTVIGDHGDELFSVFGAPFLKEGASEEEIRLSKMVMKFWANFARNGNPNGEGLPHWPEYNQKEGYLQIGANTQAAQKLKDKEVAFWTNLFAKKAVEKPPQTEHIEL
# Outline: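 Recombinant hCES1 (baculovirus/BTI insect cells), 0.02 unit/mL, in 0.1 M K/Na phosphate pH 7.4, 25 °C; compound (DMSO, 2% v/v final) preincubated 10 min, then 1 mM 4-nitrophenyl acetate added; 4-nitrophenol release read at 405 nm against enzyme-free blank. IC50 from eight concentrations (10^-12–10^-4 M) relative to inhibitor-free control.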
# [3] = Cytotoxicity against human FetMSC cells assessed as reduction in cell viability after 72 hrs by MTT assay; type: cell-based
# Outline: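 Human fetal MSC (bone-marrow fibroblast-like, nonimmortalized; ≤10–15 passages) grown in F12/DMEM with 10% FBS, 3 mM L-glutamine, penicillin/streptomycin. Seeded at 6×10^3 cells/well; after 24 h, medium replaced with compound at 100, 250, 500 μM for 72 h; controls 0.1% DMSO. MTT 0.5 mg/ml for 4 h, formazan dissolved in DMSO, read at 570 nm; control = 100%.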
# [4] = Acute toxicity in ip dosed CD-1 mouse observed for 14 days; type: organism-based; conditions: in vivo, time 14 day
# Outline: (§1)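 CD-1 mice given compound intraperitoneally in 2% (w/v) starch mucilage, three animals per dose group; lethality observed over 14 days; procedure based on OECD recommendations.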
# [5] = Acute toxicity in CD-1 mouse assessed as effect on mouse death at 900 mg/kg, ip measured after 14 days; type: organism-based; conditions: in vivo, 336 h, time 14 day; outline: as §1
# Sequence of Cholinesterase (P81908 whole entry): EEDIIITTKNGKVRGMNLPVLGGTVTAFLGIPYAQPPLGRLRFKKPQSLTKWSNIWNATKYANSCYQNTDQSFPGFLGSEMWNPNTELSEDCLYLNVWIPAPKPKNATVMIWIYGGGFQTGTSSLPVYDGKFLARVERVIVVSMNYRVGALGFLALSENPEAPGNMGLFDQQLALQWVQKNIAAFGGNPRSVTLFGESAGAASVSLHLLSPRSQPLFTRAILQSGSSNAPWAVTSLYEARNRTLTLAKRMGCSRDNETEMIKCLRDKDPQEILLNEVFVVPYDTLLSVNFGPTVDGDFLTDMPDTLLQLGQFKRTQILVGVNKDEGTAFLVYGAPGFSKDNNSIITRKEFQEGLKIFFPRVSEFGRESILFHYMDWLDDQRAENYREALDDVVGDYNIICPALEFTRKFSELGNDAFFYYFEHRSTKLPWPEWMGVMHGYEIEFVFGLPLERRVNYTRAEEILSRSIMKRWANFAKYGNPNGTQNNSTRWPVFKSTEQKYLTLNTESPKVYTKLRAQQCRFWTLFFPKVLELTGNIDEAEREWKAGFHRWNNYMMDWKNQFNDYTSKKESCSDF
# Sequence of Acetylcholinesterase (P22303 whole entry): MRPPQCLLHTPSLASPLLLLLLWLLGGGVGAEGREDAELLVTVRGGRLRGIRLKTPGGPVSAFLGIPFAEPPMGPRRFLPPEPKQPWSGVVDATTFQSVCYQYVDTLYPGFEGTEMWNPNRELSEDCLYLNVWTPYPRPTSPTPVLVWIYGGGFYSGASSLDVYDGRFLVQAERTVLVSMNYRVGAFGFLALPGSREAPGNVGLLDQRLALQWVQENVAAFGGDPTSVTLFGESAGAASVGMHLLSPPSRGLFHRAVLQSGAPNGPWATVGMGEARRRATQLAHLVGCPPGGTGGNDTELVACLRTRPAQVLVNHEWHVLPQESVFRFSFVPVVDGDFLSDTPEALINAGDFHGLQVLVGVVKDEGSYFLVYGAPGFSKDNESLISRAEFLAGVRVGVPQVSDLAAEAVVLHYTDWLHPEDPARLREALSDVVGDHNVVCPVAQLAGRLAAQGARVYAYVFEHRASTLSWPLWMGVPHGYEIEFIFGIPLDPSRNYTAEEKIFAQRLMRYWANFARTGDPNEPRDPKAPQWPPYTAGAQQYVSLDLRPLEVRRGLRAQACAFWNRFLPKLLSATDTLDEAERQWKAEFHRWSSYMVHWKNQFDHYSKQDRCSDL
smiles,measurement,setting,value
CCOC(=O)/C(=N\Nc1ccc(C)cc1)C(=O)C(F)(F)F,IC50,Liver carboxylesterase,0.00741 µM
same,IC50,Acetylcholinesterase,7.32 µM
same,IC50,Cholinesterase,8.34 µM
same,Activity,[1],0.95
same,IC50,[2],21.4 µM
same,IC50,Liver carboxylesterase 1,0.00292 µM
same,IC50,[3],> 500 µM
same,LD50 at 336 h,[4],900 mg/kg
same,Activity,[5],Non-Toxic
